What all share (assay type): cell-based
Series [1] can be described thus: Inhibition of NFkappaB signaling in human K562/ADR cells assessed as downregulation of MDR1 mRNA expression at 0.3 uM measured after 24 to 48 hrs by qRT-PCR analysis. Put shortly:
(§1)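 K562/ADR cells exposed to 0.3 μM for 0–48 h, or to various concentrations for 24 h. RNA isolated with TRIzol, then qRT-PCR: 95 °C 30 s, then 40 cycles of 95 °C 5 s and 60 °C 20 s. MDR1 quantified by ΔΔCT against β-actin; triplicate.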

Series [2] is described as follows: Inhibition of NFkappaB signaling in human K562/ADR cells assessed as downregulation of MDR1 expression at 0.3 uM measured after 24 to 48 hrs by Western blot analysis. Put shortly:
(§2)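 K562/ADR cells treated with 0.3 μM for 0–48 h, or with various concentrations for 24 h, at 37 °C. Total protein extracted and 60 μg run on 10% SDS-PAGE, then PVDF. Blots probed with MDR1 antibody (1:100) and β-actin (1:500), detected by ECL. Band density normalised to β-actin; triplicate.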
(In general: In western blotting, separated proteins are transferred to a membrane and probed.)

Series [3] is described as follows: Inhibition of NFkappaB signaling in human K562/ADR cells assessed as inhibition of TNFalpha-induced MDR1 promoter activity at 0.1 to 0.3 uM after 24 hrs by luciferase reporter gene assay. The essentials:
(§3)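 Cells plated overnight, then transiently co-transfected with hMDR1-Luc or NF-κB-Luc plus pRL-SV Renilla plasmid by lipofection. Exposed to compound and TNF-α for 24 h. Firefly luciferase normalised to Renilla in a dual-luciferase readout.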

Series [4] is described as follows: Inhibition of NFkappaB signaling in human K562/ADR cells assessed as inhibition of TNFalpha-induced MDR1 expression at 0.3 uM after 24 hrs by Western blot analysis. The essentials:
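K562/ADR cells incubated 24 h with 0.3 μM plus 5 nM TNF-α. Lysates blotted for MDR1 (1:100) with β-actin (1:500) as loading control, detected by ECL. Densities normalised to β-actin; three experiments.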

In series [5] the target is T1, NF-kappa-B inhibitor alpha (Homo sapiens) (UniProt P25963).
T1 sequence (whole entry): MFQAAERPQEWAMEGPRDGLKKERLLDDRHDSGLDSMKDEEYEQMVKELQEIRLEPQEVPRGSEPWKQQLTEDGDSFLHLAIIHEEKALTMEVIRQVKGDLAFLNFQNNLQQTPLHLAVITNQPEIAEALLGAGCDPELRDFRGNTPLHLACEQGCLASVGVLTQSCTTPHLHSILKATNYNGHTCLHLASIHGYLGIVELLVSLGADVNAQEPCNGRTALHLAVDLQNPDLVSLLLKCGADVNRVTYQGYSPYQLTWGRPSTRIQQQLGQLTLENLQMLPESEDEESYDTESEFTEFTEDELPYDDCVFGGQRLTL
Put plainly: Inhibition of TNFalpha-induced IkappaB-alpha phosphorylation in human K562/ADR cells assessed as decrease in NKkappaB activity at 0.3 uM measured at 12 to 48 hrs by Western blot analysis. Put shortly: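 K562/ADR cells incubated with 0.3 μM for 0–48 h, then TNF-α for 30 min. Lysates blotted for phospho-IκB-α Ser32/36 (1:1000) and β-actin, detected by ECL. Densities normalised to β-actin; three experiments.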

The nature of series [6]: Inhibition of NFkappaB signaling in human K562/ADR cells assessed as inhibition of TNFalpha-induced NFkappaB promoter activity at 0.1 to 0.3 uM after 24 hrs by luciferase reporter gene assay. Put shortly: as §3
Background: In a reporter assay the amount or activity of a reporter protein is the signal.

Series [7] in a line: Inhibition of NFkappaB signaling in human K562/ADR cells assessed as downregulation of MDR1 mRNA expression at 0.3 uM measured for 24 hrs by qRT-PCR analysis. Put shortly: as §1
A short description of series [8]: Inhibition of NFkappaB signaling-mediated MDR1 activity in human K562/ADR cells assessed as increase in intracellular accumulation of adriamycin at 0.3 uM incubated for 24 hrs followed by adriamycin addition measured after 1 hr by flow cytometric analysis (reference value: 46.3%). The essentials: (§4)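 K562/ADR cells, 4 × 10^6 per well, pretreated with 0.3 μM for 24 h at 37 °C; K562 and untreated K562/ADR run alongside. All incubated with 25 μM ADR for 1 h at 37 °C and washed three times with ice-cold PBS. ADR autofluorescence read by flow cytometry (ex 488 nm, em 575 nm) as mean intensity; three experiments.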
For orientation: In flow cytometry, cells or beads pass a laser one at a time.

The nature of series [9]: Inhibition of NFkappaB signaling-mediated MDR1 activity in human K562/ADR cells assessed as increase in intracellular accumulation of adriamycin at 0.3 uM incubated for 24 hrs followed by adriamycin addition measured after 1 hr by flow cytometric analysis relative to K562 cells. Put shortly: as §4
Series [10] can be described thus: Cytotoxicity against human K562/ADR cells assessed as cell viability after 48 hrs by MTT assay. Put shortly:
(§5)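 Cells grown in RPMI 1640 with 10% FBS at 37 °C, 5% CO2; K562/ADR kept off ADR for 2 weeks before use. Cells seeded at 4 × 10^3 per well, exposed to 0.1–100 μM for 48 h. MTT added for 4 h, then SDS–isobutanol–HCl solubilisation overnight, absorbance read at 570 nm. IC50 from three experiments.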

Series [11] in a line: Inhibition of NFkappaB signaling in human K562/ADR cells assessed as downregulation of MDR1 expression at 0.3 uM measured for 24 hrs by Western blot analysis. Put shortly: as §2
Series [12] is described as follows: Inhibition of NFkappaB signaling-mediated MDR1 activity in human K562/ADR cells assessed as potentiation of adriamycin-induced cytotoxicity after 48 hrs by MTT assay.
Another series concerns K562. The series is described as follows: Cytotoxicity against human K562 cells assessed as cell viability after 48 hrs by MTT assay. The essentials: as §5

Activity calls are given as the source filed them. The rule behind the calls is not given here.

The values that follow come from ChEMBL document CHEMBL2375241, “Dioscin restores the activity of the anticancer agent adriamycin in multidrug-resistant human leukemia K562/adriamycin cells by down-regulating MDR1 via a mechanism involving NF-κB signaling inhibition” (J Nat Prod, 2013).

Regarding `C[C@@H]1CC[C@@]2(OC1)O[C@H]1C[C@H]3[C@@H]4CC=C5C[C@@H](O[C@@H]6O[C@H](CO)[C@@H](O[C@@H]7O[C@@H](C)[C@H](O)[C@@H](O)[C@H]7O)[C@H](O)[C@H]6O[C@@H]6O[C@@H](C)[C@H](O)[C@@H](O)[C@H]6O)CC[C@]5(C)[C@H]4CC[C@]3(C)[C@H]1[C@@H]2C` [DIOSCIN], the inhibition in [1] was determined as 97.8%; in series [2], 84.7%; in [7], 93.1%; in series [8], 78.4%; in series [9], 59.8%; in series [11], 91.4%. For the same compound, the inhibition entry in series [3], in series [4], in [5], in [6] and in series [12] was “Active” each time. Besides, the IC50 in series [10] (Homo sapiens, K562/Adr) worked out at 3.3 µM; with K562 (Homo sapiens, K562, 48 h), 4.7 µM. Besides, the concentration for an effect of 10% (IC10) in series [10] (human, k562/adr) is 0.3 µM; in the series on K562 (human, k562, 48 h) it was 0.4 µM.

By inhibition is commonly meant the change of the read-out against control, counted positive when it falls. What is called IC50 is the point on the concentration scale where inhibition reaches its midpoint. As usually defined, the IC10 is the point of the concentration-response curve where the effect stands at 10%.
